The record followed here is ChEMBL document CHEMBL3580596, “Discovery of Multitarget Antivirals Acting on Both the Dengue Virus NS5-NS3 Interaction and the Host Src/Fyn Kinases” (J Med Chem, 2015).

As a reminder, the pEC50 is the EC50 on a negative log10 scale, so that one unit is a factor of ten. The CC50 is the concentration giving 50% cytotoxicity. As usually defined, the inhibition is the relative decrease from the control value, in per cent.

The test system of data set [1] is dengue virus type 2. Briefly: Antiviral activity against DENV serotype 2 strain New Guinea V infected in African green monkey Vero B cells assessed as inhibition of virus replication after 4 days by qRT-PCR analysis. Type of data set: functional, organism-based. Conditions: 96 h. The gist of the method: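 Vero-B cells, 5×10^4/well, infected one day after seeding with 100 CCID50 DENV-2 NGC for 2 h, then washed 3 times. Cultured 4 days with 5-fold compound dilutions (50–0.08 μg/mL) in medium with 2% FBS. Supernatant viral RNA measured by RT-qPCR; EC50 (50% inhibition of RNA replication) found by logarithmic interpolation.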
(In qPCR the cycle at which signal appears reflects the starting amount.)

Data set [2] in a line: Cytotoxicity against african green monkey Vero B cells. The settings on record: chlorocebus sabaeus. Type of data set: cell-based. The procedure, abridged: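 Uninfected Vero-B cells treated with compound dilutions; CC50 taken as concentration giving 50% reduction of metabolic activity or cell growth. Read-out by MTS/PMS (yield-assay series) or by 7-day methylene blue staining with microscopic scoring (CPE series, 1:2 dilutions from 100 μg/mL).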

Data set [3] concerns dengue virus type 2. Nature of the data set: Inhibition of DENV2 His- and FLAG-tagged NS3 and NS5 protein interaction at 500 uM after 1 hr by alphascreen assay. On the technique in general: Alpha assays give light when donor and acceptor beads are brought close together.
A short description of data set [4]: Selectivity index, ratio of CC50 for African green monkey Vero B cells to EC50 for DENV serotype 2 strain New Guinea V.
Data set [5] addresses Proto-oncogene tyrosine-protein kinase Src (Homo sapiens) (UniProt P12931). Nature of the data set: Inhibition of human his-tagged full length Src active enzyme using KVEKIGEGTYGVVYK substrate by scintillation counting analysis.
The subject of data set [6] is dengue virus type 2. Nature of the data set: Antiviral activity against DENV serotype 2 strain New Guinea V infected in African green monkey Vero B cells assessed as inhibition of virus-induced cytopathogenic effect after 7 days. Type of data set: functional, organism-based. Conditions: for EC50: vero; for pEC50: Dengue virus, New Guinea V, Vero, 168 h, read-out: EC50. The procedure, abridged:
(§1)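 Vero-B cells, 7×10^3/well, adhered overnight, then given 1:2 serial dilutions (start 100 μg/mL) plus 100 CCID50 DENV-2 NGC (virus grown in C6/36 cells) in MEM with 2% FBS. After 7 days, fixed with ethanol and stained with 1% methylene blue. EC50 for 50% inhibition of virus-induced CPE comes from microscopic scoring of each well.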
(Cytopathic effects are the visible damage that an infection or toxin causes in cultured cells.)

In data set [7] the target is Tyrosine-protein kinase Fyn (Homo sapiens) (UniProt P06241). Briefly: Inhibition of human his-tagged full length Fyn active enzyme using KVEKIGEGTYGVVYK substrate by scintillation counting analysis.
Data set [8] has as its target Proto-oncogene tyrosine-protein kinase Src (Homo sapiens) (UniProt P12931). Nature of the data set: Inhibition of human his-tagged full length Src active enzyme using KVEKIGEGTYGVVYK substrate at 100 uM by scintillation counting analysis.
Data set [9] addresses Tyrosine-protein kinase Fyn (Homo sapiens) (UniProt P06241). Nature of the data set: Inhibition of human his-tagged full length Fyn active enzyme using KVEKIGEGTYGVVYK substrate at 100 uM by scintillation counting analysis.
For the next data set, the system named is Dengue virus. Nature of the data set: Antiviral activity against DENV by CPE-reduction assay. Type of data set: functional, organism-based. The procedure, abridged:
as §1

Data set [10] deals with dengue virus type 2. Nature of the data set: Antiviral activity against DENV serotype 2 strain New Guinea V infected in African green monkey Vero B cells assessed as RNA replication after 4 days by RT-qPCR analysis. Type of data set: functional, organism-based. The procedure, abridged: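 Vero-B cells (5×10^4/well) infected 2 h with DENV-2 NGC (100 CCID50), washed 3×, then cultured 4 days with 5-fold serial compound dilutions (50 – 0.08 μg/mL) in MEM with 2% FBS. Viral RNA in supernatant quantified by RT-qPCR; EC50 (50% inhibition of viral RNA replication) by logarithmic interpolation.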

For data set [11], the system named is dengue virus type 2. Nature of the data set: Ratio of ribavirin EC50 to compound EC50 for DENV serotype 2 strain New Guinea V infected in African green monkey Vero B cells assessed as inhibition of virus-induced cytopathogenic effect after 7 days. Type of data set: functional.
In data set [12] the test system is dengue virus type 2. Nature of the data set: Inhibition of DENV2 His- and FLAG-tagged NS3 and NS5 protein interaction at 50 uM after 1 hr by alphascreen assay. The gist of the method: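 Wheat-germ cell-free expressed HF-NS3 (or HF-DHFR as negative control) and GST-tagged biotinylated NS5, 25 nM each, incubated 1 h at room temperature with compound (0.5% DMSO) in Tris pH 7.5/NaCl/MgCl2/DTT/BSA/Tween-20 buffer. Then anti-FLAG IgG, protein A acceptor and streptavidin donor beads added for 1 h; luminescence expressed as % of DMSO control, n=2.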

pEC50: −log10 of the molar value. The source made the active and inactive calls. No cut-off for these calls is given here.

Chain of Proto-oncogene tyrosine-protein kinase Src (Homo sapiens) (P12931 2-536 limits assumed): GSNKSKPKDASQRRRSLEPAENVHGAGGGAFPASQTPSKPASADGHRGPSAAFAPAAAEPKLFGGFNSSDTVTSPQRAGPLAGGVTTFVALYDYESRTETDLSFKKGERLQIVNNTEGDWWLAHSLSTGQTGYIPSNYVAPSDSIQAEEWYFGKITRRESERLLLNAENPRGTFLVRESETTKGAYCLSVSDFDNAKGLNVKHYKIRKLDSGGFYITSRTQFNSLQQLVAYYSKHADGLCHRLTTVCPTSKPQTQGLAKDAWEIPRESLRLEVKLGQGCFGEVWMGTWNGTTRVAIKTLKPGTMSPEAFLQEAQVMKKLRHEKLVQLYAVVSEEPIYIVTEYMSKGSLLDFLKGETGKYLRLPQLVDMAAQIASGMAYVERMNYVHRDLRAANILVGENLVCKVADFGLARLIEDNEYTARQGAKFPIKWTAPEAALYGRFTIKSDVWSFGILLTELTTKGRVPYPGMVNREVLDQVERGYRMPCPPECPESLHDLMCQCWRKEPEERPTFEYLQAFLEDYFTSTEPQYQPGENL
Chain of Tyrosine-protein kinase Fyn (Homo sapiens) (P06241 2-537 limits assumed): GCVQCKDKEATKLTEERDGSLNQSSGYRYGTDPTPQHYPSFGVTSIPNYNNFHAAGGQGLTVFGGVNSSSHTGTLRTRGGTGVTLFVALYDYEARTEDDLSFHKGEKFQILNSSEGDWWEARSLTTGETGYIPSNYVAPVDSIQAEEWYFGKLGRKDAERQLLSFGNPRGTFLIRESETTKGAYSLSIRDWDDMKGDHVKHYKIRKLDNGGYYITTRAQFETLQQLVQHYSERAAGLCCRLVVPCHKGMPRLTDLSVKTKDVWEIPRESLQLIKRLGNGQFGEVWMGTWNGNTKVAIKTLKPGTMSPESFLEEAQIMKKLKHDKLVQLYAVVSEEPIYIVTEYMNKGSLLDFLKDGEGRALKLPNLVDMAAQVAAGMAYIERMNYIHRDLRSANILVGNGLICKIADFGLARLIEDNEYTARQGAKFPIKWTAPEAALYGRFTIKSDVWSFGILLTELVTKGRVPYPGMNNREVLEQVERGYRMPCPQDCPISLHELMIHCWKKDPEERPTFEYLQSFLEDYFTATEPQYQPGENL

`CNc1nc(Nc2ccc(C(C)=O)cc2)c2nc[nH]c2n1`: the pEC50 in the data set on dengue virus type 2 [1] was 4.38. In data set [2], the CC50 is greater than 177 µM. In the data set on dengue virus type 2 [3], the inhibition entry is “Active”. The “Ratio CC50/EC50” value in data set [4] is reported as greater than 4.

As to `NS(=O)(=O)c1ccc(Nc2nc(N3CCOCC3)nc3[nH]cnc23)cc1`, in [2], the cytotoxic concentration (CC50) was 373 µM. The results for the ID50 in [5] and in data set [7] were 0.9 µM and 0.5 µM, respectively. Moreover, the inhibition result in the data set with dengue virus type 2 [3] is “Active”. For the same compound, in the data set on dengue virus type 2 [6], the EC50 result is “Not Active”.

As for `CC(=O)c1ccc(Nc2nc(NCCC(C)C)nc3[nH]cnc23)cc1`, the pEC50 in the data set on dengue virus type 2 [1] is 4.23. For the same compound, in data set [2], the CC50 amounted to 85 µM. Moreover, the inhibition entry in the data set with dengue virus type 2 [3] is “Active”. For the same compound, the “Ratio CC50/EC50” value in data set [4] was 1.

Take `Oc1cccc(Nc2nc(NCc3ccccc3)nc3[nH]cnc23)c1`: the negative-log EC50 (pEC50) with dengue virus type 2 [1] was 4.16. The 50% cytotoxic concentration (CC50) in data set [2] was greater than 150 µM. Besides, the ID50 in data set [5] came to 3.7 µM; in data set [7], 4.1 µM. Besides, the inhibition entry in the data set with dengue virus type 2 [3] is “Active”. For the same compound, in data set [4], the “Ratio CC50/EC50” value was greater than 2.

`NS(=O)(=O)c1ccc(Nc2nc(N3CCN(CCO)CC3)nc3nc[nH]c23)cc1` came in with a CC50 in data set [2] of 437 µM.

On to `NC(=O)c1ncn([C@@H]2O[C@H](CO)[C@@H](O)[C@H]2O)n1` [RIBAVIRIN], for which, in the data set on dengue virus type 2 [1], the negative logarithm of the EC50 (pEC50) is 4.38. Besides, the midpoint of cytotoxicity in data set [2], the CC50, lay at 409 µM. Also, the “Ratio CC50/EC50” value in data set [4] is greater than 10.

For the compound `COc1ccc(Cn2c(C)cc(OCc3cccc(F)c3)cc2=O)cc1`, the inhibition entry in [8] and in data set [9] was “inactive” each time. In addition, the CC50 in [2] is less than 6.4 µM. The negative logarithm of the EC50 (pEC50) in the data set with dengue virus type 2 [6] was greater than 5.19.

In turn, `COc1cc2ncc(C#N)c(Nc3ccc(Cl)cc3Cl)c2cc1OC` yielded a CC50 in [2] of less than 5.7 µM. In addition, the ID50 in data set [5] amounted to 0.03 µM; in data set [7], 0.22 µM. Besides, the negative-log EC50 (pEC50) in the data set with dengue virus type 2 [6] is greater than 5.24.

For `COc1ccc2c(Nc3ccc(Cl)cc3Cl)c(C#N)cnc2c1`, it took 19 µM to reach half-maximal cytotoxicity in data set [2] (CC50). For the same compound, the ID50 was 0.2 µM in data set [5] and 2 µM in data set [7]. Further, the EC50 result in the data set on dengue virus type 2 [6] is given as “Not Active”.

As to `CC(C)CCNc1nc(Nc2cccc(O)c2)c2nc[nH]c2n1`, the negative-log EC50 (pEC50) in the data set on dengue virus type 2 [1] is 4.70. Also, in [2], half-maximal cytotoxicity (CC50) was put at 151 µM. The ID50 in data set [5] and in data set [7] was 1.7 µM throughout. In addition, the inhibition result in the data set on dengue virus type 2 [3] was “Active”. Moreover, the “Ratio CC50/EC50” value in [4] is reported as 8.

In [2], `Cc1cc(OCc2ccc(F)cc2F)cc(=O)n1Cc1cn(Cc2cccc(Br)c2)nn1` came in with a CC50 of 36 µM. For the same compound, the EC50 entry with dengue virus type 2 [6] is listed as “Not Active”.

In the data set with Dengue virus, `CN1CCN(CCOc2cc(OC3CCOCC3)c3c(Nc4c(Cl)ccc5c4OCO5)ncnc3c2)CC1` [SARACATINIB] had a negative logarithm of the EC50 (pEC50) of 5.22.

As for `CNc1nc(Nc2cccc(O)c2)c2nc[nH]c2n1`, the pEC50 in the data set with dengue virus type 2 [1] is 5.28. Besides, the figures for the ID50 in data set [8] and in data set [7] were 4.9 µM and 3.6 µM, respectively. Moreover, the cytotoxic concentration (CC50) in data set [2] amounted to 168 µM. In addition, the inhibition result was “Dose-dependent effect” in the data set on dengue virus type 2 [10] and 33% in the data set with dengue virus type 2 [12]. In addition, in the data set with dengue virus type 2 [3], the inhibition result was “Active”. The “Ratio CC50/EC50” value in [4] came to 32. For the same compound, the “Ratio EC50” value in the data set on dengue virus type 2 [11] is 10.

For `CC(=O)c1ccc(Nc2nc(NCCO)nc3[nH]cnc23)cc1`, the negative logarithm of the EC50 (pEC50) in the data set with dengue virus type 2 [1] was 4.14. The compound further had a CC50 in [2] of 160 µM. Besides, the inhibition entry with dengue virus type 2 [3] was “Active”. Further, the “Ratio CC50/EC50” value in data set [4] stood at 2.

Compound `Cc1nc(Nc2ncc(C(=O)Nc3c(C)cccc3Cl)s2)cc(N2CCN(CCO)CC2)n1` [DASATINIB] showed a negative logarithm of the EC50 (pEC50) in the data set on Dengue virus of 6.00.

For the compound `NS(=O)(=O)c1ccc(Nc2nc(N3CCN(CCO)CC3)nc3[nH]cnc23)cc1`, the ID50 in [5] amounted to 7.4 µM; in data set [7] it was 4.8 µM. Also, in the data set on dengue virus type 2 [3], the inhibition result was “Active”. The EC50 entry in the data set on dengue virus type 2 [6] was “Not Active”.

Regarding `Cc1cc(OCc2ccc(F)cc2F)cc(=O)n1Cc1cn(Cc2cccc(C(F)(F)F)c2)nn1`, the inhibition result in data set [8] and in data set [9] was “inactive” in each case. Besides, the cytotoxic concentration (CC50) in data set [2] is 40 µM. Moreover, in the data set with dengue virus type 2 [6], the EC50 entry is on record as “Not Active”.

`COc1ccc2c(Nc3ccc(N4CCN(C)CC4)cc3)c(C#N)cnc2c1`: the inhibition result in data set [8] and in data set [9] was “inactive” each time. In data set [2], this compound yielded a 50% cytotoxic concentration (CC50) of 7.9 µM. The EC50 entry in the data set with dengue virus type 2 [6] is given as “Not Active”.

On to `OCCN1CCN(c2nc(Nc3ccccc3)c3nc[nH]c3n2)CC1`, for which the CC50 in [2] was 474 µM. The ID50 in data set [5] and in data set [7] was 4.2 µM each time. In the data set on dengue virus type 2 [3], the inhibition result is “Active”. In addition, the EC50 result in the data set on dengue virus type 2 [6] is reported as “Not Active”.
